Bioassay records deposited in PubChem BioAssay by several laboratories.
Runt-SMMHC FRET = inhibitors of human RUNX1 Runt domain binding to CBFb-SMMHC; inhibition, % at 20 µM; 220,000 tested, 0.74% active; AID 1434; Q01196+Q13951; Cerulean-Runt/Venus-CBFb-SMMHC FRET ratio 530/480, 1 h;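 active = mean inhibition across duplicate retests at 20 µM reaching about 50%, limit read from the data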;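 also: 0% = DMSO wells and 100% = wells with excess untagged CBFb-SMMHC; inhibitors lower the FRET ratio by blocking Runt binding to CBFb-SMMHC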
Target sequence (Q01196 whole entry, looked up, the tested form may be a part): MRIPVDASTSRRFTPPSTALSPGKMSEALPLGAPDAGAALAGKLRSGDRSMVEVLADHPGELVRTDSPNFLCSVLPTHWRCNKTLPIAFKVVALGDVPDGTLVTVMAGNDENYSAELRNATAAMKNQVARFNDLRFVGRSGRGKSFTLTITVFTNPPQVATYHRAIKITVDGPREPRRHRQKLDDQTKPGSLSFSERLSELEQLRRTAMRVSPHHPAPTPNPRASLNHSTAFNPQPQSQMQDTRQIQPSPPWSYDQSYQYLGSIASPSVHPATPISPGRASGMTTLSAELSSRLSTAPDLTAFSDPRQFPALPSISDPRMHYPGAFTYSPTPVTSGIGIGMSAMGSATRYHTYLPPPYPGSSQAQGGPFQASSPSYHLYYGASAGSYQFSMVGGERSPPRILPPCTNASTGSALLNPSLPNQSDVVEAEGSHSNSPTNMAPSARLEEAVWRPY
Target sequence (Q13951 whole entry, looked up, the tested form may be a part): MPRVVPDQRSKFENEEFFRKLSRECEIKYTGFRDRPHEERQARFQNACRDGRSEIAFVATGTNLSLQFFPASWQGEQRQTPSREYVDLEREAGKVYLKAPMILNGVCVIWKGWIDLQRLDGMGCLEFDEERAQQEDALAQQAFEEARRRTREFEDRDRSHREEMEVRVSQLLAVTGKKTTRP
RanGTP-Imp inh = inhibitors of RanGTP-importin-beta interaction, primary screen, biochemical, FRET, CFP-Ran, YFP-importin-beta, homogeneous. cell-free CFP-Ran/YFP-importin-beta FRET ratio. inhibition, % (concentration not given with the values). 300,000 tested, 1.1% active. AID 2216;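 active = more than half of the replicate wells show a fall in the fluorescence ratio signal beyond about 16%, limit read from the data, passing the limit was not always enough; inconclusive = exactly half of the replicate wells pass the set limit; inactive = fewer than half of replicates pass the limit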;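 also: 0% = DMSO wells and 100% = Ran loaded with GDP instead of GTP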
M18AAP inhibitor = blocks P. falciparum M18 aspartyl aminopeptidase; 290,000 tested, 1.2% active; recombinant PfM18AAP, H-Glu-NHMec fluorogenic cleavage; inhibition, % at 7.35 µM; AID 1822;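 active = inhibition above the campaign mean inhibition over all tested compounds plus 3 SD, cut at about 28% in these data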;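 also: 0% = plate median of test compound wells and 100% = 2 mM ZnCl2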
Hck Nef HTS = inhibitors of human Hck kinase activated by Nef. 220,000 tested, 0.68% active. P08631. Recombinant Hck-YEEI plus Nef, Z-Lyte FRET kinase assay. AID 463187. inhibition, % at 20 µM;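 active = Hck-Nef kinase inhibition above about 50%, limit read from the data; inactive = inhibition below that limit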;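 also: 0% = DMSO with Hck plus Nef and 100% = Hck alone without Nef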
Runt-CBFb FRET = inhibitors of human RUNX1 Runt domain binding to CBFb. 220,000 tested, 0.46% active. inhibition, % at 20 µM. AID 1496. Q01196+Q13951. Cerulean-Runt/Venus-CBFb FRET ratio 530/480, 1 h;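 active = inhibition over about 50% at 20 µM in the single-dose screen, limit read from the data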;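 also: 0% = DMSO wells and 100% = excess unlabeled CBFb competitor control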
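Reagent – Venus-CBFb binding partner, 100 nM · Assay system – Cerulean-tagged RUNX1 Runt domain (FRET donor) fusion protein · Input – 100 nM per protein · Incubation – two 1 h room-temperature incubations shielded from light · Measured by – FRET fluorescence · Medium – Tris buffer pH 7.5 with salts and BSA · Benchmarks – unlabeled CBFb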
RBBP9 inhibitor = blocks human serine hydrolase RBBP9. O75884. inhibition, % at 7.94 µM. recombinant RBBP9, FP-Rh probe fluorescence polarization. 220,000 tested, 0.2% active;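 active = inhibition above the campaign mean of all tested compounds plus 3 SD, cut at about 14% in these data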;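 also: plate controls were DMSO wells with RBBP9 for no effect and wells lacking RBBP9 protein for full effect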
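Measured by – fluorescence polarization · Test system – RBBP9 protein · Input – 2.5 µM RBBP9 dispensing solution, before mixing · Measure – percent inhibition from mP, scaled between DMSO and no-protein wells · Benchmarks – DMSO-treated enzyme wells and wells lacking RBBP9 · Times – preincubation 30 min plus labeling 45 min at 25 °C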
YIC counter = counter-screen: alters YIC FRET probe signal. shares compounds with RanGTP-Imp inh. Purified YIC probe, intramolecular FRET ratio YFP/CFP. IC50, µM. 1,000 tested, 40% active. AID 435026;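 active = fitted half-maximal inhibitory concentration no more than tenfold above the top dose tested; inconclusive = flat fit with 30 to 70% activity, or poor fit; inactive = half-maximal concentration beyond tenfold above the top dose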
Active calls of the source: *; ? = inconclusive; nt = no result given. This is a sample that favours compounds with a hit; in the whole collection about 2.9% have one here.

SMILES	Runt-SMMHC FRET	RanGTP-Imp inh	M18AAP inhibitor	Hck Nef HTS	Runt-CBFb FRET	RBBP9 inhibitor	YIC counter
CCc1ccc(NS(=O)(=O)c2ccc(C)c(C(=O)N3CCOCC3)c2)cc1	nt	4	-7	nt	nt	nt	nt
COc1ccc2cc(C(C)=O)c(=O)oc2c1	62*	19*	2	4	19	-5	35*
Cc1cccc(C2=NN(c3ccc(Br)cc3)[C@@H](C(=O)N3CCOC3=O)[C@@H]2c2ccc(F)cc2)c1	56	18*	1	1	18	-9	35*
O=C1Nc2cccnc2Sc2ccccc21	-1	-5	-2	-1	-3	-7	nt
Cc1cc2c(c(=O)n1C1CC1)C(c1cccc(Cl)c1)C(C#N)=C(N)O2 (stereo unspecified)	3	20*	8	0	6	-3	>50
Cc1ccc(Nc2nc(N)nc(CC#N)n2)cc1	4	25*	-12	0	2	-14	>50
O=C(CN1CCN(CC(=O)Nc2ccccc2Cc2ccccc2)CC1)Nc1ccccc1Cl	nt	7	-7	nt	nt	nt	nt
O=C(CSc1nnc(CNC(=O)c2ccco2)o1)Nc1ccccc1	-2	1	3	15	1	-6	nt
Cc1cccc(NC(=S)NCCc2ccccc2)c1C	nt	0	7	nt	nt	nt	nt
Clc1ccc(/C=C\c2nccc3c2[nH]c2ccccc23)cc1	60	28*	5	34	22	-10	8.6*
CC(=O)C1=C(c2ccccc2)OC(N)=C(C#N)C1c1ccccc1F (stereo unspecified)	-6	2	5	9	-5	3	nt
Cc1cccc(C)c1NC(=O)C1c2cccc[n+]2CC(=O)N1Cc1cccs1 (stereo unspecified)	-2	23*	6	19	0	6	>50
O=[N+]([O-])c1ccccc1Nc1c2ccccc2nc2ccccc12	1	11	-2	18	1	-7	nt
CCN1CCc2c(sc(N)c2C#N)C1	110*	34*	-3	9	43	3	18*
CCCN(CCO)Cc1cccc(Br)c1	-4	20*	2	-9	-1	0	>50
O=C1c2ccccc2C(=O)C1c1ccccn1	-1	2	-3	43	0	-8	nt
CCc1ccc(C(=O)CSc2ncn[nH]2)cc1	-3	18*	28*	1	1	-8	>50
CCN1/C(=C2\SC(=S)N(Cc3ccccc3)C2=O)Sc2ccccc21	-27	24*	4	3	-153	6	>50
CCOC(=O)C1CCN(S(=O)(=O)c2ccc3c(c2)NC(=O)CS3)CC1	nt	0	-2	nt	nt	nt	nt
O=C(NNc1c2ccccc2nc2ccccc12)C(O)c1ccccc1 (stereo unspecified)	14	34*	-4	23	9	-1	>50
Cc1noc(C)c1NC(=O)Nc1ccc2c(c1)C(=O)N([C@H](C)CO)C[C@@H](C)[C@@H](CN(C)C(=O)Nc1c(C)noc1C)OCCCC[C@@H](C)O2	nt	nt	nt	nt	nt	nt	>50
CCCCc1cc(-c2n[nH]c(=S)o2)c2ccccc2n1	nt	20*	-34	nt	nt	nt	>50
Cc1ccc(C(=O)Nc2cccc([N+](=O)[O-])c2)cc1S(=O)(=O)Nc1ccc(C(=O)O)cc1	2	5	-5	19	0	6	nt
Cc1cnc(=O)[nH]c1SCC(=O)c1ccc(F)cc1	nt	16*	28	nt	nt	nt	>50
CC1(C)CC(=O)C=C(Nc2ccccc2O)C1	0	16*	8	3	0	-2	>50
SMILES	Runt-SMMHC FRET	RanGTP-Imp inh	M18AAP inhibitor	Hck Nef HTS	Runt-CBFb FRET	RBBP9 inhibitor	YIC counter
COc1cc(C(=O)Nc2nnc(C3=COCCO3)o2)cc(OC)c1OC	nt	nt	5	nt	nt	nt	nt
CCOC(=O)C1(CCc2ccccc2)CCN(Cc2ccccn2)CC1	0	17*	1	-1	2	-7	>50
CN1C(=O)/C(=C\c2cc(N=Nc3ccccc3)ccc2O)SC1=S	-6	-1	-1	2	-3	-6	nt
Cc1ccc(S(=O)(=O)N2CCc3ccccc3C2)cc1C	nt	-1	-6	nt	nt	nt	nt
CCOCCCNC(=O)NC(=O)CN1CCN(S(=O)(=O)c2ccc3c(c2)OCCO3)CC1	2	19*	4	-9	1	4	>50
Fc1ccc(N/N=C/C=C/c2ccccc2)c(F)c1	1	20*	10	3	1	0	>50
CCCCn1c(N)c(N(CC(C)C)C(=O)c2cc(Cl)nc3ccccc23)c(=O)[nH]c1=O	nt	-1	nt	nt	nt	nt	nt
